Source: PubChem BioAssay
TCR-CD3 inh – inhibitors of human TCR-CD3 interaction; inhibition, % at 9.4 µM; 0.37% of 360,000 active; TAMRA-labeled TCR probe fluorescence, biochemical;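 note: recombinant mutant TCR 2C K166C tagged with TAMRA read by polarization; 0% = receptor in buffer alone and 100% = receptor with positive control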
mABHD4 FP – ABHD4 (mouse) inhibition, primary FP screen | inhibition, % at 8.92 µM | 0.54% of 370,000 active | purified mABHD4, FP-Rh probe fluorescence polarization | Q8VD66;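 active = inhibition exceeding the mean over every tested compound plus 3 SD, cut at about 30% in these data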;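 note: 0% = plate median of compound wells and 100% = S159A mutant with DMSO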
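system = mouse ABHD4 enzyme, wild type | medium = HEPES pH 7.0, NaCl, Pluronic buffer | also added = FP-Rh probe | incubation = Enzyme–compound pre-incubation 45 min, then probe 60 min, both 25 °C | technique = fluorescence polarization, excitation 525 nm, emission 598 nm, BODIPY TMR filters | controls = S159A mutant high control, sample median low control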
PRMT1 FP inh – PRMT1 (human) inhibition, primary screen. Q99873. recombinant PRMT1, activity-based probe fluorescence polarization. inhibition, % at 2.79 µM. 1.3% of 370,000 active;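 active = inhibition above about 21% made by adding two undisclosed values, limit read from the data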
Target sequence (Q99873 whole entry, looked up): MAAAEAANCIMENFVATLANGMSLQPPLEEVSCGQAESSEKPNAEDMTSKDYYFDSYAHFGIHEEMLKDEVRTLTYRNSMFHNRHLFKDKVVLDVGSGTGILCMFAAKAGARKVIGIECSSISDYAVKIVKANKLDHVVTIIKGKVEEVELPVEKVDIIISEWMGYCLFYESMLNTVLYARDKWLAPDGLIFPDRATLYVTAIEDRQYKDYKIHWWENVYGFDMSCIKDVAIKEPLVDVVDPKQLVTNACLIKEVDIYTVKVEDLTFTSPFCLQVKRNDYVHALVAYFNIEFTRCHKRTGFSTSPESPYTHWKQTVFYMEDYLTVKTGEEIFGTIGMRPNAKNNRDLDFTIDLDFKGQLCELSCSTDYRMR
SIAE inh – human SIAE inhibition, primary screen; 0.69% of 370,000 active; AID 1053197; SIAE FP-Rh probe binding, fluorescence polarization; inhibition, % at 9.66 µM;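 active = inhibition above a cutoff: mean of compounds within the control limits plus 3 SD of those, cut at about 17% in these data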;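 note: 0% = plate median of compound wells and 100% = probe without SIAE protein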
HTRA1 inhibitor – inhibitors of human serine peptidase HTRA1; Q92743; recombinant HTRA1, FP-rhodamine activity-based probe, fluorescence polarization; inhibition, % at 5.96 µM; 0.5% of 340,000 active; AID 504803; in the data active = inhibition above about 36%;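 note: 0% = enzyme with DMSO and 100% = wells lacking enzyme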
BSA probe FL – counter-screen for TCR-CD3 interaction inhibitors: BSA probe. shares compounds with TCR-CD3 inh. TAMRA-labeled BSA probe fluorescence counterscreen. inhibition, % at 9.4 µM. 10% of 1,200 active. AID 652035; in the data active = inhibition above about 23%;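 note: 0% = buffer low control and 100% = reference high control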
TCR-CD3 conf – TCR-CD3 interaction inhibition, confirmation; shares compounds with TCR-CD3 inh; TAMRA-labeled TCR probe fluorescence binding assay; 48% of 1,200 active; AID 652036; inhibition, % at 9.4 µM
PRMT1 inh conf – PRMT1 (human) inhibition, FP confirmation. inhibition, % at 2.79 µM. shares compounds with PRMT1 FP inh. recombinant His-PRMT1, activity-based probe fluorescence polarization. 42% of 3,300 active;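 active = mean inhibition across replicates above the hit cutoff derived for the earlier primary screen, cut at about 22% in these data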
mABHD4 conf – ABHD4 (mouse) inhibition, FP confirmation | shares compounds with mABHD4 FP | purified mABHD4, FP-Rh probe fluorescence polarization | inhibition, % at 8.92 µM | 55% of 1,800 active | AID 720658;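 active = mean inhibition across replicates above the hit cutoff set in the primary screen, cut at about 30% in these data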;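 note: 0% = wild-type ABHD4 with DMSO and 100% = catalytically dead S159A mutant with DMSO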
The depositor's hits bear a star; ! = not confirmed by another sample. Only some compounds are listed: those with a hit (about 2.6% of all), similar ones and a draw of the others. Cut-off read from the data, not from the text of the source, unless noted: active = inhibition above about 19%; inactive = the rest.

Results for Cc1ccc(/C=C/C(=O)OCC(=O)c2ccc3c(c2)NC(=O)CO3)o1 ?
TCR-CD3 inh: 5; mABHD4 FP: 0; PRMT1 FP inh: 17; SIAE inh: -1; HTRA1 inhibitor: -9

What do the screens show for `CC1Cc2ccccc2N1S(=O)(=O)c1cccc(C(=O)N2Cc3ccccc3CC2C(N)=O)c1` (stereo unspecified)?
TCR-CD3 inh: 2; mABHD4 FP: -8; PRMT1 FP inh: -1; SIAE inh: -3; HTRA1 inhibitor: -11

How did COc1cccc(CNc2nc3cc(-c4cscc4C)sc3c(=O)n2C)c1 do in these assays?
TCR-CD3 inh: -7; mABHD4 FP: -51; PRMT1 FP inh: 2; SIAE inh: -36

Results for COc1ccc(S[C@]2(C(=O)N(C)C)CC(=O)N(C(=O)C3CC3)[C@@H]2c2ccc(OC)cc2)cc1 ?
mABHD4 FP: 34*; PRMT1 FP inh: 42*; SIAE inh: -2; PRMT1 inh conf: 34*; mABHD4 conf: 32*

How did O=C(NNc1nc2cc3c(cc2s1)OCO3)c1ccccc1 do in these assays?
TCR-CD3 inh: 2; mABHD4 FP: 20; PRMT1 FP inh: 20; SIAE inh: 7; HTRA1 inhibitor: 12

Results for CNC(=S)N/N=C/c1cc(Br)cc(Br)c1O ?
TCR-CD3 inh: 40*; mABHD4 FP: 31*; PRMT1 FP inh: -1; SIAE inh: 7; HTRA1 inhibitor: 34; BSA probe FL: -12; TCR-CD3 conf: 36*; mABHD4 conf: 27

Results for Oc1ccccc1/C=N/c1c(-c2ccco2)nc2ccccn12 ?
TCR-CD3 inh: 20*; mABHD4 FP: 52*; PRMT1 FP inh: 27*; SIAE inh: 15; HTRA1 inhibitor: 29; BSA probe FL: 1; TCR-CD3 conf: 4; PRMT1 inh conf: 6; mABHD4 conf: 4

How did CC12CCC(C(=O)N(CSC(=S)N/N=C\c3ccccc3O)C1=O)C2(C)C (stereo unspecified) do in these assays?
TCR-CD3 inh: 32*; mABHD4 FP: 20; PRMT1 FP inh: 25*; SIAE inh: 3; HTRA1 inhibitor: 26; BSA probe FL: -10; TCR-CD3 conf: 20*; PRMT1 inh conf: 3

What do the screens show for `C/C(=N\Nc1ccc(Cl)c(C(=O)O)c1)c1ccc[nH]1`?
TCR-CD3 inh: -7; mABHD4 FP: 35*; PRMT1 FP inh: 32*; SIAE inh: 10; HTRA1 inhibitor: 17; PRMT1 inh conf: 5; mABHD4 conf: 50*

What do the screens show for `Cc1cc(C)c2c(=O)n(CC(=O)N3CCC(N4CCCCC4)CC3)sc2n1`?
TCR-CD3 inh: 8; mABHD4 FP: 3; PRMT1 FP inh: 78*; SIAE inh: -2; HTRA1 inhibitor: -1; PRMT1 inh conf: 4

How did CCOC(=O)N1CCc2cc(OC)c(OC)c3c2c1cc1cc(OC)c(OC)cc13 do in these assays?
TCR-CD3 inh: 27*; mABHD4 FP: 63*; PRMT1 FP inh: 6; SIAE inh: 16; HTRA1 inhibitor: 10; BSA probe FL: -3; TCR-CD3 conf: 2; mABHD4 conf: 69*

How did C=C1C(=O)OC2C=C(CO)C3OC3C3OC3(C)CC(OC(=O)/C(=C/C)COC(C)=O)C12 (stereo unspecified) do in these assays?
TCR-CD3 inh: 3; mABHD4 FP: -8; PRMT1 FP inh: 8; SIAE inh: 2; HTRA1 inhibitor: 5

What do the screens show for `COc1cc([N+](=O)[O-])cc(/C=N/NC(=O)c2cc(-c3ccccc3)nc3ccccc23)c1O`?
TCR-CD3 inh: 24*; mABHD4 FP: 9; PRMT1 FP inh: -5; SIAE inh: -4; HTRA1 inhibitor: 10; BSA probe FL: 10; TCR-CD3 conf: 8

How did CC(=O)Nc1cc(-c2ccccc2N(C)C)cn2c(-c3ccccc3)cnc12 do in these assays?
TCR-CD3 inh: 5; mABHD4 FP: 6; PRMT1 FP inh: 6; SIAE inh: 6

What do the screens show for `CCCC(C)(C)C(=O)N1CCC1(C)C(=O)Nc1ccc(OC)c(OC)c1` (stereo unspecified)?
TCR-CD3 inh: -6; mABHD4 FP: -4; PRMT1 FP inh: -3; SIAE inh: 2

Results for COc1cccc(-c2nc(NC(C)(C)C)c3ccccc3n2)c1O ?
TCR-CD3 inh: -3; mABHD4 FP: 11; PRMT1 FP inh: -4; SIAE inh: 15; HTRA1 inhibitor: -13

Results for Cc1ccccc1-c1cc(=O)c2c(O)cccc2o1 ?
TCR-CD3 inh: 0; mABHD4 FP: 2; PRMT1 FP inh: -2; SIAE inh: -5; HTRA1 inhibitor: -6

What do the screens show for `CC(=O)Nc1ccc(Nc2c3c4c(cccc4n(C)c2=O)C(=O)c2ccccc2-3)cc1`?
TCR-CD3 inh: 21*; mABHD4 FP: 31*; PRMT1 FP inh: 71*; SIAE inh: 6; HTRA1 inhibitor: 21; BSA probe FL: 55*; TCR-CD3 conf: 37*; mABHD4 conf: 33*

How did COc1ccc(N2C(=O)CC(N3CCN(c4ccc(S(C)(=O)=O)cc4)CC3)C2=O)cc1 (stereo unspecified) do in these assays?
TCR-CD3 inh: 4; mABHD4 FP: -4; PRMT1 FP inh: 4; SIAE inh: 3; HTRA1 inhibitor: -5

How did CC(=O)c1sc2nc(-c3ccco3)ccc2c1N do in these assays?
TCR-CD3 inh: 24*; mABHD4 FP: 31*; PRMT1 FP inh: 52*; SIAE inh: 9; BSA probe FL: -6; TCR-CD3 conf: 3; mABHD4 conf: 12

How did N#Cc1c(SCC(=O)Nc2nccs2)sc2c(O)cc(=O)[nH]c12 do in these assays?
TCR-CD3 inh: 20*; mABHD4 FP: -23; PRMT1 FP inh: 51*; SIAE inh: -18; HTRA1 inhibitor: -8; BSA probe FL: -13; TCR-CD3 conf: 15; PRMT1 inh conf: 27*

How did O=[N+]([O-])c1cc(Br)c(O)c(/C=N/Nc2nnnn2-c2cccc3ccccc23)c1 do in these assays?
TCR-CD3 inh: 20*; mABHD4 FP: 39*; PRMT1 FP inh: 5; SIAE inh: 16; HTRA1 inhibitor: 24; BSA probe FL: -15; TCR-CD3 conf: 41*; mABHD4 conf: 65*

What do the screens show for `O=C1NC(=O)C2(N1)C(=O)c1cccc3cccc2c13` (stereo unspecified)?
TCR-CD3 inh: 61*; mABHD4 FP: 78*; PRMT1 FP inh: 139*; SIAE inh: 5; HTRA1 inhibitor: 23; BSA probe FL: 37*; TCR-CD3 conf: 31*; PRMT1 inh conf: 72*; mABHD4 conf: 16
